The text below walks through data of ChEMBL document CHEMBL1128437, “Derivatives of 17-phenyl-18,19,20-trinorprostaglandin F2 alpha isopropyl ester: potential antiglaucoma agents” (J Med Chem, 1995).

For experiment [1], the species on record is Oryctolagus cuniculus. In words: The maximal difference in conjunctival hyperemia between treated and control eyes. The effect was tested in rabbit at a dose of 0.5 (ug/eye).
The species named for experiment [2] is Oryctolagus cuniculus. In words: The mean area between curves for conjunctival hyperemia between treated and control eyes. The effect was tested in rabbit at a dose of 0.5 (ug/eye).
The species named for experiment [3] is Felis catus. In words: The mean ocular irritation in the treated eyes. An arbitrary scale of from 0 to 3 was used, 0 indicates absence of irritation and 3 complete closure of the lids. The effect was tested in cats at a dose of 1.0 (ug/eye). In kind it is functional. The essentials: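 Ocular irritation was scored in the treated eye of trained female cats, 2–3 kg. Drug was given as one topical 20 µL drop in 0.9% NaCl with 0.5% polysorbate 80. The contralateral eye got vehicle only.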

The species entered for experiment [4] is Felis catus. As to the kind of experiment: The mean area between curves for pupil diameter between treated and control eyes. The effect was tested in cats at a dose of 1.0 (ug/eye). In kind it is functional. The essentials: (§1)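 Trained female cats, 2–3 kg, were dosed unilaterally with one 20 µL topical drop of drug in 0.9% NaCl/0.5% polysorbate 80, with vehicle in the contralateral eye. Horizontal pupil diameter was measured with a millimetre ruler under constant 10 lux illumination before dosing and at 1, 3, 6 and 23 h. Reported as maximal treated–control difference or as area between curves, per animal.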

For experiment [5], the species on record is Felis catus. In words: The mean area between curves for Intraocular Pressure (IOP) measured in treated and control eyes. The effect was tested in cats at a dose of 1.0 (ug/eye). The format is functional. The method in brief: (§2)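 Domestic female cats, 2–3 kg, trained for IOP measurement. One eye received a topical drop (20 µL) of drug in 0.9% NaCl with 0.5% polysorbate 80; the other eye received vehicle. IOP was read by pneumatonometer under oxibuprocain local anaesthesia before dosing and at 1, 3, 6 and 23 h. The maximal treated-minus-control difference was taken. Area between curves is the treated-eye AUC minus control-eye AUC, per animal.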

The species entered for experiment [6] is Felis catus. In words: The maximal difference in […] pupil diameter between treated and control eyes. The effect was tested in cats at a dose of 1.0 (ug/eye). The format is functional. The essentials: as §1
Experiment [7] is filed under the species Felis catus. In words: The maximal difference in Intraocular Pressure (IOP) between treated and control eyes. The effect was tested in cats at a dose of 1.0 (ug/eye). In kind it is functional. The essentials:
as §2

A value given as a limit tells only on which side of the number the result lay.

Consider `CC(C)OC(=O)CCC/C=C\C[C@@H]1[C@@H](/C=C/[C@H](O)CCc2ccc(-c3ccoc3)cc2)[C@H](O)C[C@@H]1O`, for which the Hmax in experiment [1] is given as -0.3. In experiment [2], the “H ABC” value is on record as -0.7.
With `CC(C)OC(=O)CCC/C=C\C[C@@H]1[C@@H](/C=C/[C@H](O)CCc2cccc(-c3cccs3)c2)[C@H](O)C[C@@H]1O`, the Irritation in experiment [3] worked out at 0.3 arbitrary units. The Hmax in experiment [1] is reported as 0.2. Also, the “P ABC” value in experiment [4] was <-12.4. Besides, the “H ABC” value in experiment [2] is listed as 0.1. For the same molecule, the “I ABC” value in experiment [5] came out at 12.8. The Pmax in experiment [6] is < -1.3 mm. Further, in experiment [7], the Imax is reported as <2.2 mmHg.
The molecule `CC(=O)c1ccc(CC[C@@H](O)/C=C/[C@@H]2[C@@H](C/C=C\CCCC(=O)OC(C)C)[C@@H](O)C[C@H]2O)cc1` gave an Irritation in experiment [3] of 0 arbitrary units. For the same molecule, the Hmax in experiment [1] is listed as -0.2. Moreover, in experiment [4], the “P ABC” value came out at 0.2. Moreover, the “H ABC” value in experiment [2] is reported as -0.3. Besides, the “I ABC” value in experiment [5] is -17.9. In addition, the Pmax in experiment [6] is -0.2 mm. In addition, in experiment [7], the Imax is -1.8 mmHg.
Molecule `CC(C)OC(=O)CCC/C=C\C[C@@H]1[C@@H](/C=C/[C@@H](O)CCc2cccc(-c3ccccc3)c2)[C@H](O)C[C@@H]1O` displayed an Irritation in experiment [3] of 0.1 arbitrary units. Further, the Hmax in experiment [1] was <0.9. Also, the “P ABC” value in experiment [4] stood at 2.3. Also, the “H ABC” value in experiment [2] is recorded as <1.9. Moreover, the “I ABC” value in experiment [5] is recorded as <-30. Besides, the Pmax in experiment [6] was -0.3 mm. In addition, the Imax in experiment [7] was <-4 mmHg.
Molecule `CC(C)OC(=O)CCC/C=C\C[C@@H]1[C@@H](/C=C/[C@@H](O)CCc2cccc(-c3ccsc3)c2)[C@H](O)C[C@@H]1O` gave an Irritation in experiment [3] of 0.1 arbitrary units. For the same molecule, in experiment [1], the Hmax is <1.3. Besides, the “P ABC” value in experiment [4] is on record as -1.7. Also, the “H ABC” value in experiment [2] is reported as <2.9. In experiment [5], the “I ABC” value is given as -21. Moreover, the Pmax in experiment [6] is < -1 mm. Moreover, the Imax in experiment [7] is recorded as -1.1 mmHg.
Molecule `CC(C)OC(=O)CCC/C=C\C[C@@H]1[C@@H](/C=C/[C@H](O)CCc2cccc(-c3ccsc3)c2)[C@H](O)C[C@@H]1O` showed an Irritation in experiment [3] of 0.1 arbitrary units. The Hmax in experiment [1] is -0.3. The “P ABC” value in experiment [4] is recorded as <-14. Further, in experiment [2], the “H ABC” value is -0.8. Besides, the “I ABC” value in experiment [5] is listed as 16. Moreover, in experiment [6], the Pmax was < -1 mm. Further, the Imax in experiment [7] worked out at 1.7 mmHg.
For the molecule `CC(C)OC(=O)CCC/C=C\C[C@@H]1[C@@H](/C=C/[C@@H](O)CCc2ccc(-c3ccoc3)cc2)[C@H](O)C[C@@H]1O`, the Hmax in experiment [1] is 0.2. For the same molecule, the “H ABC” value in experiment [2] was 0.3.
In experiment [3], `CC(C)OC(=O)CCC/C=C\C[C@@H]1[C@@H](/C=C/[C@H](O)CCc2cccc(-c3ccccc3)c2)[C@H](O)C[C@@H]1O` showed an Irritation of 0 arbitrary units. For the same molecule, the Hmax in experiment [1] was <0.7. In experiment [4], the “P ABC” value is listed as 6.5. The “H ABC” value in experiment [2] was <2.2. The “I ABC” value in experiment [5] is recorded as -23.5. For the same molecule, the Pmax in experiment [6] turned out to be 0.5 mm. For the same molecule, the Imax in experiment [7] is recorded as <-1.5 mmHg.
Regarding `Cc1cccc(CC[C@@H](O)/C=C/[C@@H]2[C@@H](C/C=C\CCCC(=O)OC(C)C)[C@@H](O)C[C@H]2O)c1`, the Irritation in experiment [3] stood at 0.1 arbitrary units. This molecule also yielded an Hmax in experiment [1] of 0.2. For the same molecule, the “P ABC” value in experiment [4] is <-13.3. Moreover, in experiment [2], the “H ABC” value is reported as -0.1. Further, the “I ABC” value in experiment [5] is listed as -1.8. In addition, the Pmax in experiment [6] was < -1.5 mm. The Imax in experiment [7] is given as -0.3 mmHg.
In experiment [3], `CC(C)OC(=O)CCC/C=C\C[C@@H]1[C@@H](/C=C/[C@H](O)CCc2ccccc2)[C@H](O)C[C@@H]1O` gave an Irritation of 0 arbitrary units. In addition, the Hmax in experiment [1] was <1.7. In addition, the “P ABC” value in experiment [4] is <-50.5. In addition, the “I ABC” value in experiment [5] stood at 0.3. Moreover, the Pmax in experiment [6] was < -5.7 mm. For the same molecule, the Imax in experiment [7] was -0.5 mmHg.
